Published values collected from several papers.
Protocols differ between the studies behind these lines.
Target: Serine/threonine-protein kinase PAK 2 (PAK2, Homo sapiens, UniProt Q13177)

The remaining activity of `COc1cc(Cl)c(C(=O)N[C@@H](CN[C@H]2CC[C@@H](N)CC2)Cc2ccc(C#N)cc2)cc1-c1ccc(CN[C@H](C)c2ccc(C)cc2)o1` is reported as 98% (enzyme activity, inhibitor; 1 µM).
`Clc1ccc(Nc2nnc(Cc3ccncc3)c3ccccc23)cc1` gave a remaining signal of 101% (cell-free assay; 0.5 µM).
`Cc1ccc(C(=O)Nc2ccc(CN3CCN(C)CC3)c(C(F)(F)F)c2)cc1C#Cc1cnc2cccnn12` has a remaining activity of 70% (enzyme activity, inhibitor; 23.5 nM).
For `CS(=O)(=O)Nc1cccc(-c2csc(NC(=O)CSc3nc4nccnc4c(=O)n3CCc3ccccc3)n2)c1`, the inhibition was 3% (enzyme activity, inhibitor; 10 µM).
The remaining activity of `COc1cc(Nc2cnc(C#N)c(O[C@H](C)CN(C)C)n2)ncc1-c1cnn(C)c1` is reported as 70% (enzyme activity, inhibitor, radiometric; 10 µM).
The remaining activity of `O=C(Nc1cnn(-c2csc(C(=O)NC3COC3)c2)c1)Nc1c(F)cccc1Cl` is reported as 95.3% (enzyme activity, inhibitor; 5 µM).
With `CS(=O)(=O)NCC[C@H](NC(=O)c1cncc2c1cnn2-c1ccc(F)cc1)c1ccnc(S(C)(=O)=O)c1` the remaining binding was 71% (cell-free assay, competition with immobilised ligand; 1 µM).
`Cc1ccc(C(=O)NCc2ccsc2)cc1C#Cc1cn(C(C)C)c2ncnc(N)c12` has an activity vs control of 79% (enzyme activity, inhibitor; 1 µM).
`Cc1ccc(Nc2nccc(N(C)c3ccc4c(C)n(C)nc4c3)n2)cc1S(N)(=O)=O` has an inhibition of 24% (enzyme activity, inhibitor; 10 µM).
`CC(C)(O)c1cncc(-c2nc3ccc(F)cc3n2C2CC2)c1` gave a remaining binding of 100% (cell-free assay, competition with immobilised ligand; 1 µM).
For `Cn1c(=O)n(-c2ccc(C(C)(C)C#N)cc2)c2c3cc(-c4cnc5ccccc5c4)ccc3ncc21`, the remaining activity was 87% (enzyme activity, inhibitor; 10 µM).
For `C[C@H](c1ccnc(Nc2nc3ccc(-c4cc(N(C)C)ncn4)cc3[nH]2)c1)N1CCN(C(=O)CC(F)(F)F)CC1`, the remaining binding was 68% (cell-free assay, competition with immobilised ligand; 0.1 µM).
`CCN(CC)CCNC(=O)c1c(C)[nH]c(/C=C2\C(=O)Nc3ccc(F)cc32)c1C` gave an inhibition of -8% (enzyme activity, inhibitor; 0.3 µM).
With `CN([C@@H]1CCc2c(CC(=O)O)c3cc(S(C)(=O)=O)ccc3n2C1)S(=O)(=O)c1ccc(F)cc1` the remaining binding was 100% (cell-free assay, competition with immobilised ligand; 1 µM).
For `CNCc1ccc(-c2cc(-c3nc(-c4ccc(S(=O)(=O)C(C)C)cc4)cnc3N)on2)cc1`, the inhibition was 7% (enzyme activity, inhibitor; 0.4 µM).
For `CO[C@@H](C)c1c(Nc2ccc([C@H](N(C)C(=O)C3CCS(=O)(=O)CC3)C(F)(F)F)cc2)cnc2cc(Cl)nn12`, the remaining binding was 76% (cell-free assay, competition with immobilised ligand; 1 µM).
The inhibition of `CC/C(=N\NC(=O)NCc1cccc(O)c1)c1ccc(O)c(C)c1O` is reported as 3% (enzyme activity, inhibitor; 0.1 µM).
`CC(C)CC(=O)N1CCc2nc(-c3ccc(Br)cc3)nc(N(C)Cc3ccccc3)c2C1` gave a remaining binding of 100% (cell-free assay, competition with immobilised ligand; 0.1 µM).
For `O=C1Nc2ccc(Cl)cc2C1=Cc1cc(Cl)c(O)c(Cl)c1`, the remaining signal was 96.8% (cell-free assay; 0.5 µM).
For `FC(F)(F)Oc1cccc(-c2cnc3ccc(-c4ccncc4)nn23)c1`, the activity vs control was 88% (enzyme activity, inhibitor, radiometric; 5 µM).
For `C#Cc1cccc(Nc2ncnc3cc(OCCOC)c(OCCOC)cc23)c1`, the remaining signal was 99.1% (cell-free assay; 0.5 µM).
With `O=C(Nc1cnc(Oc2ccc(F)cc2)nc1)N1CCc2ncccc2[C@@H]1c1ccc(F)cc1` the remaining binding was 59% (cell-free assay, competition with immobilised ligand; 1 µM).
